Reference: ChEMBL document CHEMBL1123915, “Macrolides with gastrointestinal motor stimulating activity” (1987)
In brackets after ≈: the same amount, converted by molar mass.

Columns and labels:
[1] = test system: Bacillus subtilis; experiment: Antibacterial activity against Bacillus subtilis ATCC 6633; assay type: functional
How it was run: (§1)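 MIC determined by agar dilution. Strains as listed on each line.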

[2] = test system: Bacillus cereus; experiment: Antibacterial activity against Bacillus cereus IFO 3001; assay type: functional; how it was run: as §1
[3] = test system: Canis familiaris; experiment: Evaluated for gastrointestinal motor stimulating (GMS) activity in dog estimated in vivo by 2 x 2 points parallel line assay. Activity of EM-A was assumed to be 1; assay type: functional, Canis lupus familiaris
How it was run: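 Fasted conscious dogs carried chronically implanted serosal force transducers recording circular muscle contraction in the gastric body, antrum and small intestine. Dosing was an intravenous bolus 10–15 min after interdigestive gastric contractions ended. Antral contractile waves were integrated for 10 min from injection. Relative potency came from a 2 × 2 parallel line assay with five animals per dose, using EM as the reference in each assay.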

[4] = test system: Escherichia coli; experiment: Antibacterial activity against Escherichia coli NIHJ; assay type: functional; how it was run: as §1
[5] = test system: Klebsiella pneumoniae; experiment: Antibacterial activity against Klebsiella pneumoniae ATCC 10031; assay type: functional; how it was run: as §1
[6] = test system: Staphylococcus aureus; experiment: Antibacterial activity against Staphylococcus aureus ATCC 6538P; assay type: functional; how it was run: as §1

Row | Compound | MIC [1] | MIC [2] | GMS activity [3] | MIC [4] | MIC [5] | MIC [6]
1 | CCC1OC(=O)C(C)C(O[C@H]2C[C@@](C)(OC)[C@@H](O)[C@@H](C)O2)C(C)[C@@H](O[C@@H]2O[C@H](C)C[C@@H]([N+](C)(C)CC)[C@H]2O)[C@]2(C)CC(C)=C(O2)[C@H](C)[C@@H](O)[C@]1(C)O.[I-] (stereo not given in full) | > 100 µg/mL | > 100 µg/mL | 111 | > 100 µg/mL | > 100 µg/mL | > 100 µg/mL
2 | C=CC[N+](C)(C)C1CC(C)OC(O[C@@H]2C(C)C(OC3CC(C)(OC)C(O)C(C)O3)C(C)C(=O)OC(CC)[C@@](C)(O)[C@H](O)[C@@H](C)C3O[C@@]2(C)C[C@H]3C)C1O.[Br-] (stereo not given in full) | 100 µg/mL | 100 µg/mL | 115 | > 100 µg/mL | > 100 µg/mL | 100 µg/mL
3 | CC[C@H]1OC(=O)[C@H](C)[C@@H](O[C@H]2C[C@@](C)(OC)[C@@H](O)[C@H](C)O2)[C@H](C)[C@@H](O[C@@H]2O[C@H](C)C[C@H](N(C)C)[C@H]2O)[C@](C)(O)C[C@@H](C)C(=O)[C@H](C)[C@@H](O)[C@]1(C)O [ERYTHROMYCIN] | 0.1 µg/mL (≈ 0.136 µM) | 0.1 µg/mL (≈ 0.136 µM) | 1 | 12.5 µg/mL (≈ 17 µM) | 6.25 µg/mL (≈ 8.52 µM) | 0.2 µg/mL (≈ 0.273 µM)
4 | CCC1OC(=O)C(C)C(O[C@H]2C[C@@](C)(OC)[C@@H](O)[C@@H](C)O2)C(C)[C@@H](O[C@@H]2O[C@H](C)C[C@@H]([N+](C)(C)C)[C@H]2O)[C@]2(C)CC(C)=C(O2)[C@H](C)[C@@H](O)[C@]1(C)O.[I-] (stereo not given in full) | > 100 µg/mL | > 100 µg/mL | 21 | > 100 µg/mL | > 100 µg/mL | > 100 µg/mL
5 | C=CC[N+](C)(C)[C@@H]1C[C@@H](C)O[C@@H](O[C@@H]2C(C)C(O[C@H]3C[C@@](C)(OC)[C@@H](O)[C@@H](C)O3)C(C)C(=O)OC(CC)[C@@](C)(O)[C@H](O)[C@@H](C)C3=C(C)C[C@]2(C)O3)[C@@H]1O.[Br-] (stereo not given in full) | > 100 µg/mL | > 100 µg/mL | 256 | > 100 µg/mL | > 100 µg/mL | 100 µg/mL
6 | C#CC[N+](C)(C)C1CC(C)OC(O[C@@H]2C(C)C(OC3CC(C)(OC)C(O)C(C)O3)C(C)C(=O)OC(CC)[C@@](C)(O)[C@H](O)[C@@H](C)C3O[C@@]2(C)C[C@H]3C)C1O.[Br-] (stereo not given in full) | > 100 µg/mL | > 100 µg/mL | 202 | > 100 µg/mL | > 100 µg/mL | > 100 µg/mL
7 | C#CC[N+](C)(C)[C@@H]1C[C@@H](C)O[C@@H](O[C@@H]2C(C)C(O[C@H]3C[C@@](C)(OC)[C@@H](O)[C@@H](C)O3)C(C)C(=O)OC(CC)[C@@](C)(O)[C@H](O)[C@@H](C)C3=C(C)C[C@]2(C)O3)[C@@H]1O.[Br-] (stereo not given in full) | 100 µg/mL | 100 µg/mL | 2890 | > 100 µg/mL | > 100 µg/mL | 100 µg/mL
8 | CCC1OC(=O)C(C)C(OC2CC(C)(OC)C(O)C(C)O2)C(C)[C@@H](OC2OC(C)CC([N+](C)(C)C)C2O)[C@]2(C)C[C@@H](C)C(O2)[C@H](C)[C@@H](O)[C@]1(C)O.[I-] (stereo not given in full) | > 100 µg/mL | > 100 µg/mL | 65 | > 100 µg/mL | > 100 µg/mL | > 100 µg/mL
9 | CC[C@H]1OC(=O)[C@H](C)[C@@H](O[C@H]2C[C@@](C)(OC)[C@@H](O)[C@H](C)O2)[C@H](C)[C@@H](O[C@@H]2O[C@H](C)C[C@H](N(C)C)[C@H]2O)[C@@]2(C)CC(C)=C(O2)[C@H](C)[C@@H](O)[C@]1(C)O | 25 µg/mL (≈ 34.9 µM) | 25 µg/mL (≈ 34.9 µM) | 10 | > 100 µg/mL | > 100 µg/mL | 50 µg/mL (≈ 69.8 µM)
10 | CCC1OC(=O)C(C)C(O[C@H]2C[C@@](C)(OC)[C@@H](O)[C@@H](C)O2)C(C)[C@@H](O[C@@H]2O[C@H](C)C[C@@H](N(C)CC)[C@H]2O)[C@]2(C)CC(C)=C(O2)[C@H](C)[C@@H](O)[C@]1(C)O (stereo not given in full) | > 100 µg/mL | > 100 µg/mL | 18 | > 100 µg/mL | > 100 µg/mL | > 100 µg/mL
